Converted amounts (≈) assume the structure as drawn. The source made the active and inactive calls. The calls are words filed in the database; no cut-off is given here.
Legend:
Bos taurus [1] = species on record: Bos taurus; test: Activation of full-length myosin ATPase activity in bovine Cardiomyofibril in presence of CaCl2 and ATP by HTS assay; format: tissue-based
Method in brief: (§1)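 Calcium-stimulated ATPase activity of cardiac myofibrils (bovine), slow skeletal myofibrils (bovine masseter), fast skeletal myofibrils (rabbit) or chicken gizzard smooth muscle myosin; 10-point dose response up to 40 μM.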

[2] = Half life in Sprague-Dawley rat at 0.5 mg/kg,iv administered as bolus injection measured after 24 hrs by HPLC analysis; format: ADME, organism-based; details: in vivo
Method in brief: (§2)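 Male Sprague-Dawley rats given a single intravenous bolus; blood sampled from just before dosing to 24 h after; compound in blood or plasma measured by HPLC against a standard.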

[3] = Plasma protein binding in rat assessed as unbound fraction at 5 uM incubated for 6 hrs by equilibrium dialysis based HPLC analysis; format: ADME, cell-free
Method in brief: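 Equilibrium dialysis: compound added at 5 μM to the buffer chamber, shaken against rat plasma for 6 h at 37 °C. Both chambers analysed by HPLC against standards; reported as % unbound.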

[4] = Clearance in Sprague-Dawley rat at 0.5 mg/kg,iv administered as bolus injection measured after 24 hrs by HPLC analysis; format: ADME, organism-based; details: in vivo; method in brief: as §2
[5] = molecular target: cGMP-inhibited 3',5'-cyclic phosphodiesterase 3A (Homo sapiens, UniProt Q14432); test: Inhibition of PDE3A (unknown origin) using cAMP as substrate preincubated for 20 mins followed by substrate addition measured after 30 mins by HTS assay
Method in brief: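 PDE3A preincubated with compound in 50 mM Tris, 5 mM MgCl₂, pH 7.5, for 20 min at room temperature. Then 0.2 µM cAMP substrate added for 30 min at room temperature, followed by a PDELight stop/detection mix.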

[6] = Volume of distribution in Sprague-Dawley rat at 0.5 mg/kg,iv administered as bolus injection measured after 24 hrs by HPLC analysis; format: ADME, organism-based; details: in vivo; method in brief: as §2
Bos taurus [7] = species on record: Bos taurus; test: Activation of full-length myosin ATPase activity in bovine slow skeletal myofibrils in presence of CaCl2 and ATP by HTS assay; format: tissue-based; details: filed as activator; method in brief: as §1
Oryctolagus cuniculus [8] = species on record: Oryctolagus cuniculus; details: Fast skeletal myofibrils
[9] = Solubility of compound at pH 6.8 incubated for 12 hrs by HPLC analysis; format: physicochemical; details: buffer, pH 6.8, 12 h
Method in brief: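 Agitated 12 h at room temperature in pH 6.8 monopotassium phosphate JP2 buffer, filtered, quantified by HPLC against a standard.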

Gallus gallus [10] = species on record: Gallus gallus; details: Gizzard
Oryctolagus cuniculus [11] = species on record: Oryctolagus cuniculus; test: Activation of Myosin S1 ATPase activity in rabbit fast skeletal myofibrils at 40 uM in presence of bovine cardiac thin filament; format: tissue-based; details: filed as activator
Bos taurus [12] = species on record: Bos taurus; test: Activation of Myosin S1 ATPase activity in bovine Cardiomyofibril at 40 uM in presence of bovine cardiac thin filament; format: tissue-based; details: filed as activator
Cardiac muscle cell [13] = test: Induction of Sprague-Dawley rat Cardiomyocyte contractility by measuring myocyte relaxation time at 10 uM incubated for 5 mins by imaging analysis; format: functional
Bos taurus [14] = species on record: Bos taurus; test: Activation of full-length myosin ATPase activity in bovine slow skeletal myofibrils at 0.01 to 100 uM in presence of CaCl2 and ATP by HTS assay; format: tissue-based; details: dose 0.01-100 µM
Cardiac muscle cell [15] = test: Induction of Sprague-Dawley rat Cardiomyocyte contractility assessed as increase in myocyte relaxation time at 10 uM incubated for 5 mins by imaging analysis relative to control; format: functional; parameters: scale not given: the % may be the effect or the level left
Gallus gallus [16] = species on record: Gallus gallus; test: Activation of full-length myosin ATPase activity in chicken Gizzard at 0.01 to 40 uM in presence of CaCl2 and ATP by HTS assay; details: dose 0.01-40 µM
Cardiac muscle cell [17] = test: Induction of Sprague-Dawley rat Cardiomyocyte contractility by measuring myocyte relaxation velocity at 10 uM incubated for 5 mins by imaging analysis; format: functional
Cardiac muscle cell [18] = test: Induction of Sprague-Dawley rat Cardiomyocyte contractility assessed as increase in myocyte fractional shortening at 10 uM incubated for 5 mins by imaging analysis; format: functional, cell-based
Bos taurus [19] = species on record: Bos taurus; test: Activation of full-length myosin ATPase activity in bovine Cardiomyofibril at 0.01 to 100 uM in presence of CaCl2 and ATP by HTS assay; format: tissue-based; details: dose 0.01-100 µM
Cardiac muscle cell [20] = test: Induction of Sprague-Dawley rat Cardiomyocyte contractility assessed as increase in myocyte relaxation velocity at 10 uM incubated for 5 mins by imaging analysis relative to control; format: functional; parameters: scale not given: the % may be the effect or the level left
Oryctolagus cuniculus [21] = species on record: Oryctolagus cuniculus; test: Activation of full-length myosin ATPase activity in rabbit fast skeletal myofibrils at 0.01 to 40 uM in presence of CaCl2 and ATP by HTS assay; details: dose 0.01-40 µM

Sequence of cGMP-inhibited 3',5'-cyclic phosphodiesterase 3A (Q14432 whole entry): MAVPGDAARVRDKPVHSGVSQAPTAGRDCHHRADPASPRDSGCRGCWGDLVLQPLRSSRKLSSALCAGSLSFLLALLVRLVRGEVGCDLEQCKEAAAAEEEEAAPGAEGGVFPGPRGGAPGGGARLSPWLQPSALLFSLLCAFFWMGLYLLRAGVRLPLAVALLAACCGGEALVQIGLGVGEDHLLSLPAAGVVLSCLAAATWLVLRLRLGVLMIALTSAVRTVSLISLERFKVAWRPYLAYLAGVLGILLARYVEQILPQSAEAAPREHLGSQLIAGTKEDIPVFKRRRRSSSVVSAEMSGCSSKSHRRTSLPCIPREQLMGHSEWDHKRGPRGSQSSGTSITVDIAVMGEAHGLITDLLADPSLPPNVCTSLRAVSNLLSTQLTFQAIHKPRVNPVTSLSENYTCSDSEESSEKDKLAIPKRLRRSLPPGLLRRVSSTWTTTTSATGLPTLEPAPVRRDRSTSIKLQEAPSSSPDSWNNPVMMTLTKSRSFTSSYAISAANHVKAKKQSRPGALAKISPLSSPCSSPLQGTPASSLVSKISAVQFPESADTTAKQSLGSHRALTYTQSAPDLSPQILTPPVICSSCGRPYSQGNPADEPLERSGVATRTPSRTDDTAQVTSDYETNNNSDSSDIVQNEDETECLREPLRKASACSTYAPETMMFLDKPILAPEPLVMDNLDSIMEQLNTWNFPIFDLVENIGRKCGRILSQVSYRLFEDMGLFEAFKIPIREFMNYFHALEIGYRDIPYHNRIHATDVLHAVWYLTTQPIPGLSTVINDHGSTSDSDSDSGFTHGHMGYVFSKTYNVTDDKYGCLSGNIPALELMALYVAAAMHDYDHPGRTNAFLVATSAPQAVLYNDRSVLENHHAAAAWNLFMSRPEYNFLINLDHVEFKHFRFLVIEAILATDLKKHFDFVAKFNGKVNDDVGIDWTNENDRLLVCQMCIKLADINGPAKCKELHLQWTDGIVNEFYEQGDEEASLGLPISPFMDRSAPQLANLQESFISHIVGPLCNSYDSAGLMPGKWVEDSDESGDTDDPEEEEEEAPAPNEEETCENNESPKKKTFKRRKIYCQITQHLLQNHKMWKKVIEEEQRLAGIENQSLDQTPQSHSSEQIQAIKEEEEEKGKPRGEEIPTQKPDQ

## O=c1[nH]c(=O)c2cc(S(=O)(=O)Nc3ccc(-c4ccccc4)cn3)ccc2[nH]1
Bos taurus [1]; filed as activator
  EC40: 18 µM

## O=c1[nH]c(=O)c2cc(S(=O)(=O)Nc3cnc(-c4ccccc4)nc3)ccc2[nH]1
Bos taurus [1]
  EC40: > 39 µM

## C[C@@H]1C[C@H](C)CN(c2ccc(NS(=O)(=O)c3ccc4c(c3)c(=O)[nH]c(=O)n4C)cn2)C1
Bos taurus [1]; filed as activator
  EC40: 11.1 µM

## Cn1c(=O)[nH]c(=O)c2cc(S(=O)(=O)Nc3ccc(N4CCCCC4)nc3)ccc21
Bos taurus [1]
  EC40: > 30 µM

## Cc1nc2cc(OCCN3CCOCC3)c(S(=O)(=O)Nc3ccc(N4C[C@H](C)C[C@@H](C)C4)nc3)cc2c(=O)[nH]1
[2]
  t1/2: 0.6 h
[3]
  fraction unbound at 6 h, 5 µM: 0.037
Bos taurus [1]; filed as activator
  EC40: 0.7 µM
[4]
  clearance: 7.1 mL/min/kg
[5]
  IC50: > 40 µM
[6]
  Vd: 3.8 L/kg

## O=c1[nH]c(=O)c2cc(S(=O)(=O)Nc3ccc(-c4ccccc4)cc3)ccc2[nH]1
Bos taurus [7]
  EC40: < 0.1 µM
Oryctolagus cuniculus [8]
  EC40: > 39.2 µM
[9]
  solubility: 2.4 µM (≈ 0.944 µg/mL)
Bos taurus [1]; filed as activator
  EC40: < 0.1 µM
[5]
  IC50: 4.6 µM
Gallus gallus [10]
  EC40: > 39.2 µM

## COc1cc2nc(C)[nH]c(=O)c2cc1S(=O)(=O)Nc1ccc(N2C[C@H](C)C[C@@H](C)C2)nc1
[2]
  t1/2: 2.3 h
[3]
  fraction unbound at 6 h, 5 µM: 0.008
Bos taurus [1]; filed as activator
  EC40: 0.7 µM
[4]
  clearance: 0.1 mL/min/kg
[5]
  IC50: > 40 µM

## O=c1[nH]c2ccc(S(=O)(=O)Nc3ccc(-c4ccccc4)cc3)cc2[nH]1
Bos taurus [1]; filed as activator
  EC40: 5.5 µM
Oryctolagus cuniculus [11]
  Activity: Active
Bos taurus [12]
  Activity: Active

## O=c1[nH]c(=O)c2cc(S(=O)(=O)Nc3ccc(-c4ccccc4)nc3)ccc2[nH]1
Bos taurus [1]; filed as activator
  EC40: 5.3 µM

## Cc1nc2ccc(S(=O)(=O)Nc3ccc(N4C[C@H](C)C[C@@H](C)C4)nc3)cc2c(=O)[nH]1
Bos taurus [1]; filed as activator
  EC40: 4.5 µM
[5]
  IC50: > 40 µM

## CNc1cc2nc(C)[nH]c(=O)c2cc1S(=O)(=O)Nc1ccc(N2C[C@H](C)C[C@@H](C)C2)nc1
[2]
  t1/2: 1.1 h
[3]
  fraction unbound at 6 h, 5 µM: 0.012
Bos taurus [1]; filed as activator
  EC40: 1.4 µM
[4]
  clearance: 3.3 mL/min/kg
[5]
  IC50: > 40 µM
[6]
  Vd: 1.8 L/kg

## Cn1c(=O)[nH]c(=O)c2cc(S(=O)(=O)Nc3ccc(-c4ccccc4)cc3)ccc21
Bos taurus [1]; filed as activator
  EC40: < 0.1 µM
[5]
  IC50: 4.6 µM

## O=c1[nH]c(=O)c2cc(S(=O)(=O)Nc3ccccc3)ccc2[nH]1
Bos taurus [1]
  EC40: > 39 µM

## C[C@@H]1C[C@@H](C)CN(c2ccc(NS(=O)(=O)c3ccc4c(c3)c(=O)[nH]c(=O)n4C)cn2)C1
Bos taurus [1]; filed as activator
  EC40: 0.5 µM

## O=c1[nH]c(=O)c2cc(S(=O)(=O)Nc3ccc(N4CCCCCC4)cc3)ccc2[nH]1
Cardiac muscle cell [13]
  Time: 0.308 s
Bos taurus [14]
  Activity: inactive
Cardiac muscle cell [15]
  Activity: 30%
Bos taurus [7]
  EC40: 1.7 µM
Oryctolagus cuniculus [8]
  EC40: > 39.2 µM
[9]
  solubility: 2.3 µM (≈ 0.953 µg/mL)
Gallus gallus [16]
  Activity: inactive
Cardiac muscle cell [17]
  Activity: 55.4 um/s
Bos taurus [1]; filed as activator
  EC40: 1.1 µM
Oryctolagus cuniculus [11]
  Activity: Active
Cardiac muscle cell [18]
  Activity: Active
[5]
  IC50: 2.3 µM
Bos taurus [19]
  Activity: inactive
Bos taurus [12]
  Activity: Active
Cardiac muscle cell [20]
  Activity: 23%
Oryctolagus cuniculus [21]
  Activity: inactive
Gallus gallus [10]
  EC40: > 39.2 µM

## C[C@@H]1CCCN(c2ccc(NS(=O)(=O)c3ccc4c(c3)c(=O)[nH]c(=O)n4C)cn2)C1
Bos taurus [1]; filed as activator
  EC40: 4.3 µM

## C[C@H]1CCCN(c2ccc(NS(=O)(=O)c3ccc4c(c3)c(=O)[nH]c(=O)n4C)cn2)C1
Bos taurus [1]
  EC40: > 33 µM

## CN(c1ccc(-c2ccccc2)cc1)S(=O)(=O)c1ccc2[nH]c(=O)[nH]c(=O)c2c1
Bos taurus [1]
  EC40: > 39 µM

## C[C@H]1C[C@H](C)CN(c2ccc(NS(=O)(=O)c3ccc4c(c3)c(=O)[nH]c(=O)n4C)cn2)C1
Bos taurus [1]; filed as activator
  EC40: 21.9 µM

— ChEMBL document CHEMBL5506001 (J Med Chem, 2024)
